Data as given in ChEMBL document CHEMBL3862030, “Identification of the minimum PAR4 inhibitor pharmacophore and optimization of a series of 2-methoxy-6-arylimidazo[2,1-b][1,3,4]thiadiazoles” (Bioorg Med Chem Lett, 2016).
Activity calls are given as the source filed them. The rule behind the calls is not given here.

Experiments:
[1] = molecular target: T1, Proteinase-activated receptor 4 (Homo sapiens, UniProt Q96RI0); assay: Antagonist activity at PAR4 in human platelets assessed as inhibition of activating peptide-induced PAC1 binding response preincubated for 20 mins followed by agonist addition for 20 mins by FITC-based flow cytometric analysis
T1 sequence (Q96RI0 whole entry): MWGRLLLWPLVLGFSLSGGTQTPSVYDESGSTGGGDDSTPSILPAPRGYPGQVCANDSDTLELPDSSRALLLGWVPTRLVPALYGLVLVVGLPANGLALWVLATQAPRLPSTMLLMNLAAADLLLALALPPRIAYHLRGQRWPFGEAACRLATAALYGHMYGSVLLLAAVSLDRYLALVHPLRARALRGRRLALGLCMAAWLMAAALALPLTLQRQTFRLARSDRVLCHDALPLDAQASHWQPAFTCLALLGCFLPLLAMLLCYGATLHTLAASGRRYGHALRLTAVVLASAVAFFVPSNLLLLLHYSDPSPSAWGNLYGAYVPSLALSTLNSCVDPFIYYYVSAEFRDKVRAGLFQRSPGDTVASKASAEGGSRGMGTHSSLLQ
Summary of the method: (§1)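 Human platelets were activated with 200 μM PAR4-AP. The read-outs were PAC-1 binding and P-selectin exposure, measured by flow cytometry.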

[2] = molecular target: T1, Proteinase-activated receptor 4; assay: Antagonist activity at PAR4 in human platelets assessed as inhibition of gamma-thrombin-induced PAC1 binding response preincubated for 20 mins followed by agonist addition for 20 mins by FITC-based flow cytometric analysis
Summary of the method: (§2)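 Human platelets were stimulated with γ-thrombin at 100 nM. Activation was read by flow cytometry as PAC-1 binding and P-selectin surface expression.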

[3] = Fraction unbound in human plasma at 5 uM after 4 hrs by equilibrium dialysis method; assay type: ADME, cell-free
[4] = tested on: Platelet; assay: Antiplatelet activity in human platelets assessed as inhibition of gamma thrombin-induced aggregation at 316 nM to 3.16 uM preincubated for 20 mins followed by gamma thrombin addition measured for 10 mins by aggregometer; assay type: functional, cell-based
Summary of the method: (§3)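 Aggregation was monitored for 10 min, with final % aggregation taken at that point. Data are means±SEM of at least three independent experiments, compared to controls by paired t-test.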

[5] = tested on: Platelet; assay: Antiplatelet activity in human platelets assessed as inhibition of activating peptide-induced aggregation at 316 to 1000 nM preincubated for 20 mins followed by activating peptide addition measured for 10 mins by aggregometer; assay type: functional, cell-based; summary of the method: as §3
[6] = Fraction unbound in rat plasma at 5 uM after 4 hrs by equilibrium dialysis method; assay type: ADME, cell-free
[7] = molecular target: T2, Proteinase-activated receptor 4 (Homo sapiens) (UniProt Q96RI0); details: 31.6 to 1000 nM
T2 sequence (whole entry): T1 sequence (Q96RI0 whole entry)

[8] = Intrinsic clearance in rat liver microsomes at 1 uM preincubated for 5 mins followed by NADPH addition measured after 3 to 45 mins by LC/MS/MS analysis; assay type: ADME; details: read-out: CLH
[9] = Intrinsic clearance in human liver microsomes at 1 uM preincubated for 5 mins followed by NADPH addition measured after 3 to 45 mins by LC/MS/MS analysis; assay type: ADME; details: read-out: CLH
[10] = Lipophilicity, log P of the compound; assay type: physicochemical; details: octanol/water
[11] = tested on: Platelet; assay: Antiplatelet activity in human platelets assessed as inhibition of activating peptide-induced aggregation at 100 to 316 nM preincubated for 20 mins followed by activating peptide addition measured for 10 mins by aggregometer; assay type: functional, cell-based; details: 316 nM to 1 uM, in the assay text read “316 nM to 1 uM” for “100 to 316 nM”; summary of the method: as §3
[12] = molecular target: T2, Proteinase-activated receptor 4 (Homo sapiens); details: 31.6 to 316 nM
[13] = molecular target: T1, Proteinase-activated receptor 4; assay: Antagonist activity at PAR4 (unknown origin) assessed as inhibition of gamma-thrombin-induced receptor activation
[14] = molecular target: T1, Proteinase-activated receptor 4; assay: Antagonist activity at PAR4 (unknown origin) assessed as inhibition of activating peptide-induced receptor activation
[15] = molecular target: T3, Proteinase-activated receptor 1 (Homo sapiens, UniProt P25116); assay: Antagonist activity at PAR1 in human platelets assessed as inhibition of activating peptide-induced P-selectin activation
T3 sequence (P25116 whole entry): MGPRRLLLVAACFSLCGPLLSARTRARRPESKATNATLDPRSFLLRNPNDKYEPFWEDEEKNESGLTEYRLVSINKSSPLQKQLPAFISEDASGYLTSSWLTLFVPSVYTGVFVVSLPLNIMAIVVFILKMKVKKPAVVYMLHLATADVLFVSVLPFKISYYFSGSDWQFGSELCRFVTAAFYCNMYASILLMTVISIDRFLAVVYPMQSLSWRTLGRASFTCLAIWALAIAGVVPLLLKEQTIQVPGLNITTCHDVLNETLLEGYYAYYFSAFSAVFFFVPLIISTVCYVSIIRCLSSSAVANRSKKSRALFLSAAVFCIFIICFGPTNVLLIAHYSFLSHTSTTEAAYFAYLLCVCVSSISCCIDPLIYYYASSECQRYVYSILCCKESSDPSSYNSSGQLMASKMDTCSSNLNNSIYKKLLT

[16] = tested on: Platelet; assay: Antiplatelet activity in human platelets assessed as inhibition of gamma thrombin-induced aggregation at 10 uM preincubated for 20 mins followed by gamma thrombin addition measured for 10 mins by aggregometer; assay type: functional, cell-based; summary of the method: as §3
[17] = molecular target: T2, Proteinase-activated receptor 4 (Homo sapiens); assay: Ratio of IC50 for PAR4 in human platelets assessed as inhibition of gamma-thrombin-induced PAC1 binding response to IC50 for PAR4 in human platelets assessed as inhibition of activating peptide-induced PAC1 binding response
[18] = molecular target: T3, Proteinase-activated receptor 1; assay: Antagonist activity at PAR1 in human platelets assessed as inhibition of activating peptide-induced PAC1 binding response
[19] = molecular target: T1, Proteinase-activated receptor 4; assay: Antagonist activity at PAR4 in human platelets assessed as inhibition of activating peptide-induced P-selectin activation; summary of the method: as §1
[20] = molecular target: T1, Proteinase-activated receptor 4; assay: Antagonist activity at PAR4 in human platelets assessed as inhibition of gamma-thrombin-induced P-selectin activation; summary of the method: as §2
[21] = Fraction unbound in human plasma; assay type: ADME, cell-free
[22] = Fraction unbound in rat plasma; assay type: ADME, cell-free

In the case of `CNc1nn2cc(-c3c(F)cccc3F)nc2s1`, the IC50 [1] is reported as > 10000 nM.

In the case of `COc1nn2cc(-c3ccccc3Cl)nc2s1`, the IC50 [1] is reported as 437 nM.

`COc1nn2cc(-c3cc(C(F)(F)F)cc(C(F)(F)F)c3)nc2s1` showed an IC50 [2] of 5620 nM.

For `COc1nn2cc(-c3ccc(C)cc3)nc2s1`, the IC50 [1] was 57.2 nM.

In the case of `COc1nn2cc(-c3ccc(Cl)cc3)nc2s1`, the Fu [3] is reported as 0.006 to 0.014, the inhibition [4] is reported as “Active” and the inhibition [5] is reported as “Active”. The Fu [6] was 0.006 to 0.014, the inhibition [7] was “Active” and the CLint scaled at 1 µM [8] was 46.3 to 58.3 mL/min/kg. For the same compound, the CLint scaled at 1 µM [9] was 13.6 to 19.9 mL/min/kg and the logP [10] was > 4.

`COc1nn2cc(-c3ccc(S(C)(=O)=O)cc3)nc2s1` gave an IC50 [1] of 1200 nM.

In the case of `COc1nn2cc(-c3ccc(OC(F)(F)F)cc3)nc2s1`, the Fu [3] is reported as 0.006 to 0.014, the inhibition [11] is reported as “Active” and the inhibition [4] is reported as “Active”. The Fu [6] was 0.006 to 0.014, the inhibition [12] was “Active” and the CLint scaled at 1 µM [8] was 46.3 to 58.3 mL/min/kg. For the same compound, the CLint scaled at 1 µM [9] was 13.6 to 19.9 mL/min/kg and the logP [10] was > 4.

For `COc1nn2cc(-c3ccccc3)nc2s1`, the IC50 [1] was 757 nM.

For `COc1nn2cc(-c3cc4ccccc4o3)nc2s1`, the IC50 [13] was 58.8 nM and the IC50 [14] was 1.69 nM.

With `COc1nn2cc(-c3ccc(C(F)(F)F)cc3)nc2s1` the Fu [3] was 0.006 to 0.014, the inhibition [11] was “Active” and the inhibition [4] was “Active”. The Fu [6] was 0.006 to 0.014, the inhibition [12] was “Active” and the CLint scaled at 1 µM [8] was 46.3 to 58.3 mL/min/kg. For the same compound, the CLint scaled at 1 µM [9] was 13.6 to 19.9 mL/min/kg and the logP [10] was > 4.

`COc1nn2cc(-c3cccc(F)c3)nc2s1` gave an IC50 [1] of 675 nM.

Work on `COc1nn2cc(-c3ccccc3[N+](=O)[O-])nc2s1` yielded an IC50 [1] of 4840 nM.

For `COc1nn2cc(-c3ccc(OC(F)F)cc3)nc2s1`, the IC50 [2] was 2540 nM.

In the case of `COc1ccc(-c2cn3nc(OC)sc3n2)cc1`, the IC50 [1] is reported as 592 nM.

For `COc1nn2cc(-c3cccc(Cl)c3)nc2s1`, the IC50 [2] was > 10000 nM and the IC50 [1] was 72.8 nM.

With `CN(C)c1nn2cc(-c3c(F)cccc3F)nc2s1` the IC50 [1] was 3400 nM.

For `COc1nn2cc(-c3cc4cc(OC(F)(F)F)ccc4n3C)nc2s1`, the IC50 [15] was > 10 µM, the inhibition [16] was “Active” and the inhibition [5] was “Active”. For the same compound, the IC50 [2] was 1000 nM, the Ratio IC50 [17] was 50 and the IC50 [18] was > 10 µM. The IC50 [19] was 20 nM, the IC50 [1] was 20 to 21 nM and the IC50 [20] was 1000 nM.

For `COc1nn2cc(-c3cccc([N+](=O)[O-])c3)nc2s1`, the IC50 [1] was > 10000 nM.

For `COc1nn2cc(-c3ccc(O)cc3)nc2s1`, the IC50 [1] was > 10000 nM.

For `COc1cc(OCc2csc(-c3ccccc3)n2)c2cc(-c3cn4nc(OC)sc4n3)oc2c1`, the fraction unbound [21] was < 0.001 and the fraction unbound [22] was < 0.001.

`COc1nn2cc(-c3ccc(C#N)cc3)nc2s1` showed an IC50 [1] of 937 nM.
